Converted amounts (≈) assume the structure as drawn.
Legend:
Candida albicans = experiment: Antifungal activity against Candida albicans was determined by twofold Micro-broth dilution assay; type: functional, organism-based
Method in brief: (§1)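 Fungal strains tested by two-fold serial broth microdilution in microtitre plates. Cells diluted in phosphate-buffered saline to 10^6 cfu/mL and inoculated at a final 10^3 cells per 150 µL medium. Medium/inoculum and solvent controls were included. Incubation at 28 °C, then OD read at 600 nm. IC50 is the concentration at which growth is 50% of the control inoculum.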

Nannizzia gypsea = experiment: Antifungal activity against Microsporum gypseum was determined by twofold Micro-broth dilution assay; type: functional, organism-based; method in brief: as §1
Trichophyton rubrum = experiment: Antifungal activity against Trichophyton rubrum was determined by twofold Micro-broth dilution assay; type: functional, organism-based; method in brief: as §1
Aspergillus flavus = experiment: Antifungal activity against Aspergillus flavus was determined by twofold Micro-broth dilution assay; type: functional, organism-based; method in brief: as §1
Sporothrix schenckii = experiment: Antifungal activity against Sporothrix schenck ii was determined by twofold Micro-broth dilution assay; type: functional, organism-based; method in brief: as §1
Aspergillus niger = experiment: Antifungal activity against Aspergillus niger was determined by twofold Micro-broth dilution assay; type: functional, organism-based; method in brief: as §1
Salmonella typhimurium = experiment: Antibacterial activity against gram negative bacteria Salmonella Typhimurium was determined by twofold Micro-broth dilution assay; type: functional, organism-based, Salmonella enterica subsp. enterica serovar Typhimurium; settings: Salmonella enterica
Method in brief: (§2)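 Broth microdilution with two-fold serial dilutions of compound added to pre-inoculated microtitre plates. Inoculum diluted in phosphate-buffered saline to 10^6 cfu/mL, then plated at a final 10^3 cells per 150 µL medium. Controls were medium plus inoculum and a solvent control at the highest-concentration solvent level. Plates incubated at 37 °C and read by OD at 600 nm. IC50 is the concentration giving 50% of control-inoculum growth.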

[1] = tested on: Staphylococcus epidermidis; experiment: Antibacterial activity against gram positive bacteria Staphylococcus epidermidis was determined by twofold Micro-broth dilution assay; type: functional, organism-based; method in brief: as §2
Escherichia coli = experiment: Antibacterial activity against gram negative bacteria Escherichia coli was determined by twofold Micro-broth dilution assay; type: functional, organism-based; method in brief: as §2
Staphylococcus aureus = experiment: Antibacterial activity against gram positive bacteria Staphylococcus aureus was determined by twofold Micro-broth dilution assay; type: functional, organism-based; method in brief: as §2
Histoplasma capsulatum = experiment: Antifungal activity against Histoplasma capsulatum was determined by twofold Micro-broth dilution assay; type: functional, organism-based
Method in brief: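 Fungal broth microdilution. Cells were diluted to 10^6 cfu/mL in phosphate-buffered saline and seeded at a final 10^3 cells per well. Two-fold serial compound dilutions were added. Plates carried inoculum-only and solvent controls, the solvent matched to the highest concentration. After incubation at 28 °C, OD was read at 600 nm. IC50 is the concentration where growth is 50% of control.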

Cryptococcus neoformans = experiment: Antifungal activity against Cryptococcus neoformans was determined by twofold Micro-broth dilution assay; type: functional, organism-based; method in brief: as §1
Streptococcus mutans = experiment: Antibacterial activity against gram positive bacteria Streptococcus mutans was determined by twofold Micro-broth dilution assay; type: functional, organism-based; method in brief: as §2
Shigella flexneri = experiment: Antibacterial activity against gram negative bacteria Shigella flexenerii was determined by twofold Micro-broth dilution assay; type: functional, organism-based; method in brief: as §2
Salmonella typhi = experiment: Antibacterial activity against gram negative bacteria Salmonella typhi was determined by twofold Micro-broth dilution assay; type: functional, organism-based, Salmonella enterica subsp. enterica serovar Typhi; settings: Salmonella enterica
Enterococcus faecalis = experiment: Antibacterial activity against gram positive bacteria Enterococcus faecalis was determined by twofold Micro-broth dilution assay; type: functional, organism-based; method in brief: as §2
Klebsiella aerogenes = experiment: Antibacterial activity against gram negative bacteria Enterobacter aerogens was determined by twofold Micro-broth dilution assay; type: functional, organism-based; method in brief: as §2
[2] = Candida albicans, read-out: IC50
[3] = Nannizzia gypsea, read-out: IC50
[4] = Trichophyton rubrum, read-out: IC50
[5] = Aspergillus flavus, read-out: IC50
[6] = Sporothrix schenckii, read-out: IC50
[7] = Aspergillus niger, read-out: IC50

Row | Molecule | IC50 (Candida albicans; [2]) [µg/mL] | IC50 (Salmonella typhimurium) [µg/mL] | IC50 [1] [µg/mL] | IC50 (Escherichia coli) [µg/mL] | IC50 (Staphylococcus aureus) [µg/mL] | IC50 (Histoplasma capsulatum) [µg/mL] | IC50 (Nannizzia gypsea; [3]) [µg/mL] | IC50 (Trichophyton rubrum; [4]) [µg/mL] | IC50 (Cryptococcus neoformans) [µg/mL] | IC50 (Streptococcus mutans) [µg/mL] | IC50 (Shigella flexneri) [µg/mL] | IC50 (Salmonella typhi) [µg/mL] | IC50 (Aspergillus flavus; [5]) [µg/mL] | IC50 (Sporothrix schenckii; [6]) [µg/mL] | IC50 (Enterococcus faecalis) [µg/mL] | IC50 (Klebsiella aerogenes) [µg/mL] | IC50 (Aspergillus niger; [7]) [µg/mL] | other results
1 | NYSTATIN |  |  |  |  |  |  |  |  |  |  |  |  |  |  |  |  |  | IC50 (Candida albicans): 0.25 µg/mL; IC50 (Nannizzia gypsea): 3.125 µg/mL; IC50 (Trichophyton rubrum): 2.5 µg/mL; IC50 (Aspergillus flavus): 2.5 µg/mL; IC50 (Sporothrix schenckii): 3.125 µg/mL; IC50 (Aspergillus niger): 2.5 µg/mL
2 | C[C@H](CCC(=O)N[C@@H](CO)[C@@H](O)c1ccccc1)[C@H]1CC[C@H]2[C@@H]3C(O)C[C@@H]4C[C@H](O)CC[C@]4(C)[C@H]3C[C@H](O)[C@]12C (stereo partly specified) | > 250 | > 250 | 20 (≈ 35.9 µM) | > 250 | > 250 | > 250 | > 250 | > 250 | > 250 | 60 (≈ 108 µM) | > 250 | > 250 | > 250 | > 250 | 40 (≈ 71.7 µM) | > 250 | > 250 | 
3 | C[C@H](CCC(=O)N[C@@H](CO)[C@@H](O)c1ccccc1)[C@H]1CC[C@H]2[C@@H]3CC[C@@H]4C[C@H](O)CC[C@]4(C)[C@H]3C[C@H](O)[C@]12C | > 250 | > 250 | 220 (≈ 406 µM) | > 250 | > 250 | > 250 | > 250 | > 250 | 62.5 (≈ 115 µM) | 60 (≈ 111 µM) | > 250 | > 250 | > 250 | > 250 | > 250 | > 250 | > 250 | 
4 | C[C@H](CCC(=O)N[C@H](CO)[C@H](O)c1ccccc1)[C@H]1CC[C@H]2[C@@H]3C(O)C[C@@H]4C[C@H](O)CC[C@]4(C)[C@H]3C[C@H](O)[C@]12C (stereo partly specified) | > 250 | > 250 | 40 (≈ 71.7 µM) | > 250 | > 250 | > 250 | > 250 | > 250 | > 250 | 40 (≈ 71.7 µM) | > 250 | > 250 | > 250 | > 250 | 60 (≈ 108 µM) | > 250 | > 250 | 
5 | CN[C@@H]1[C@H](O[C@H]2[C@H](O[C@H]3[C@H](O)[C@@H](O)[C@H](N=C(N)N)[C@@H](O)[C@@H]3N=C(N)N)O[C@@H](C)[C@]2(O)C=O)O[C@@H](CO)[C@H](O)[C@H]1O [STREPTOMYCIN] |  | 1.25 (≈ 2.15 µM) | 0.12 (≈ 0.206 µM) | 1.25 (≈ 2.15 µM) | 0.3 (≈ 0.516 µM) |  |  |  |  | 0.12 (≈ 0.206 µM) | 1.25 (≈ 2.15 µM) |  |  |  | 1.25 (≈ 2.15 µM) | 1.25 (≈ 2.15 µM) |  | 
6 | C[C@H](CCC(=O)N[C@@H](CO)[C@@H](O)c1ccc([N+](=O)[O-])cc1)[C@H]1CC[C@H]2[C@@H]3CC[C@@H]4C[C@H](O)CC[C@]4(C)[C@H]3C[C@H](O)[C@]12C | > 250 | > 250 | > 250 | > 250 | > 250 | > 250 | > 250 | > 250 | > 250 | 30 (≈ 51.1 µM) | > 250 | > 250 | > 250 | > 250 | 10 (≈ 17 µM) | > 250 | > 250 | 
7 | C[C@H](CCC(=O)N[C@@H](CO)[C@@H](O)c1ccc([N+](=O)[O-])cc1)[C@H]1CC[C@H]2[C@@H]3C(O)C[C@@H]4C[C@H](O)CC[C@]4(C)[C@H]3C[C@H](O)[C@]12C (stereo partly specified) | > 250 | > 250 | > 250 | > 250 | 75 (≈ 124 µM) | > 250 | > 250 | > 250 | > 250 | 40 (≈ 66.4 µM) | > 250 | > 250 | > 250 | > 250 | > 250 | > 250 | > 250 | 
8 | C[C@H](CCC(=O)N[C@H](CO)[C@H](O)c1ccc([N+](=O)[O-])cc1)[C@H]1CC[C@H]2[C@@H]3CC[C@@H]4C[C@H](O)CC[C@]4(C)[C@H]3C[C@H](O)[C@]12C | > 250 | > 250 | 7.5 (≈ 12.8 µM) | > 250 | 7.5 (≈ 12.8 µM) | > 250 | > 250 | > 250 | > 250 | 4 (≈ 6.82 µM) | > 250 | > 250 | > 250 | > 250 | 15 (≈ 25.6 µM) | > 250 | > 250 | 
9 | CN[C@H](CC(C)C)C(=O)N[C@H]1C(=O)N[C@@H](CC(N)=O)C(=O)N[C@H]2C(=O)N[C@H]3C(=O)N[C@H](C(=O)N[C@H](C(=O)O)c4cc(O)cc(O)c4-c4cc3ccc4O)[C@H](O)c3ccc(c(Cl)c3)Oc3cc2cc(c3O[C@@H]2O[C@H](CO)[C@@H](O)[C@H](O)[C@H]2O[C@H]2C[C@](C)(N)[C@H](O)[C@H](C)O2)Oc2ccc(cc2Cl)[C@H]1O [VANCOMYCIN] |  | > 250 | 0.3 (≈ 0.207 µM) | > 250 | 0.12 (≈ 0.0828 µM) |  |  |  |  | 0.12 (≈ 0.0828 µM) | > 250 | > 250 |  |  | 0.06 (≈ 0.0414 µM) | > 250 |  | 
10 | Clc1ccccc1C(c1ccccc1)(c1ccccc1)n1ccnc1 [CLOTRIMAZOLE] | 0.0312 (≈ 0.0906 µM) |  |  |  |  |  | 0.625 (≈ 1.81 µM) | 0.625 (≈ 1.81 µM) |  |  |  |  | 0.5 (≈ 1.45 µM) | 0.0312 (≈ 0.0906 µM) |  |  | 5 (≈ 14.5 µM) | 
